Activity calls are given as the source filed them. No cut-off for these calls is given here. Non-standard residues stand in square brackets, D forms with d. Nle = CCCC[C@H](N)C(=O)O

A word on the EC50: it is the concentration needed to bring the measured effect to its halfway point. High values mean a less potent agent, low ones a more potent agent.

The test system of assay [1] is Human immunodeficiency virus 1. As to the kind of experiment: Antiviral activity against enfuvirtide-resistant Human immunodeficiency virus 1 NL4-3 by MAGI assay using human HeLa Cd4/LTR-beta-galactosidase cells. As to conditions: Human immunodeficiency virus 1, NL4-3, HeLa. It is filed as functional, organism-based.
The subject of assay [2] is Human immunodeficiency virus 1. Put plainly: Antiviral activity against enfuvirtide-resistant Human immunodeficiency virus 1 NL4-3 harboring gp41 D36G mutation by MAGI assay using human HeLa Cd4/LTR-beta-galactosidase cells. It is filed as functional, organism-based.
The subject of assay [3] is Human immunodeficiency virus 1. Put plainly: Antiviral activity against enfuvirtide-resistant Human immunodeficiency virus 1 NL4-3 harboring gp41 D36G/V38A mutation by MAGI assay using human HeLa Cd4/LTR-beta-galactosidase cells. It is filed as functional, organism-based.
The test system of assay [4] is Human immunodeficiency virus 1. As to the kind of experiment: Antiviral activity against enfuvirtide-resistant Human immunodeficiency virus 1 NL4-3 harboring gp41 D36G/N43D mutation by MAGI assay using human HeLa Cd4/LTR-beta-galactosidase cells. The assay is classed as functional, organism-based.
Assay [5] deals with Human immunodeficiency virus 1. Put plainly: Antiviral activity against enfuvirtide-resistant Human immunodeficiency virus 1 NL4-3 harboring gp41 D36G/N43D/S138A mutation by MAGI assay using human HeLa Cd4/LTR-beta-galactosidase cells. The assay is classed as functional, organism-based.
Assay [6] concerns Human immunodeficiency virus 1. As to the kind of experiment: Antiviral activity against enfuvirtide-resistant Human immunodeficiency virus 1 NL4-3 harboring gp41 D36G/N126K mutation by MAGI assay using human HeLa Cd4/LTR-beta-galactosidase cells. The assay is classed as functional, organism-based.
The test system of assay [7] is Human immunodeficiency virus 1. As to the kind of experiment: Antiviral activity against enfuvirtide-resistant Human immunodeficiency virus 1 NL4-3 harboring gp41 D36G/I37K/N126K/L204I mutation and 5-amino-acid deletion in the V4 region of gp120 protein by MAGI assay using human HeLa Cd4/LTR-beta-galactosidase cells by MAGI assay. It is filed as functional, organism-based.

Assay [8] has as its system Human immunodeficiency virus 1. Put plainly: Antiviral activity against enfuvirtide-resistant Human immunodeficiency virus 1 NL4-3 by MAGI assay using human HeLa Cd4/LTR-beta-galactosidase cells relative to HIV1 NL4-3 gp41 D36G mutant. It is filed as functional.
Assay [9] relates to Human immunodeficiency virus 1. Put plainly: Antiviral activity against enfuvirtide-resistant Human immunodeficiency virus 1 NL4-3 harboring gp41 D36G/V38A mutation by MAGI assay using human HeLa Cd4/LTR-beta-galactosidase cells relative to HIV1 NL4-3 gp41 D36G mutant. The assay is classed as functional.
Assay [10] deals with Human immunodeficiency virus 1. Put plainly: Antiviral activity against enfuvirtide-resistant Human immunodeficiency virus 1 NL4-3 harboring gp41 D36G/N43D mutation by MAGI assay using human HeLa Cd4/LTR-beta-galactosidase cells relative to HIV1 NL4-3 gp41 D36G mutant. It is filed as functional.
Assay [11] has as its system Human immunodeficiency virus 1. Put plainly: Antiviral activity against enfuvirtide-resistant Human immunodeficiency virus 1 NL4-3 harboring gp41 D36G/N43D/S138A mutation by MAGI assay using human HeLa Cd4/LTR-beta-galactosidase cells relative to HIV1 NL4-3 gp41 D36G mutant. It is filed as functional.
Assay [12] concerns Human immunodeficiency virus 1. Put plainly: Antiviral activity against enfuvirtide-resistant Human immunodeficiency virus 1 NL4-3 harboring gp41 D36G/N126K mutation by MAGI assay using human HeLa Cd4/LTR-beta-galactosidase cells relative to HIV1 NL4-3 gp41 D36G mutant. It is filed as functional.
Assay [13] concerns Human immunodeficiency virus 1. Put plainly: Antiviral activity against enfuvirtide-resistant Human immunodeficiency virus 1 NL4-3 harboring gp41 D36G/I37K/N126K/L204I mutation and 5-amino-acid deletion in the V4 region of gp120 protein by MAGI assay using human HeLa Cd4/LTR-beta-galactosidase cells relative to HIV1 NL4-3 gp41 D36G mutant by MAGI assay. The assay is classed as functional.

The subject of assay [14] is Human immunodeficiency virus 1. As to the kind of experiment: Antiviral activity against Human immunodeficiency virus 1 NL4-3 assessed as decrease in EC50 by MAGI assay relative to ddC. The assay is classed as functional, organism-based. The method, boiled down: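 HeLa CD4/LTR-β-galactosidase (MAGI) cells were seeded at 10^4/well and infected next day with HIV-1 NL4-3 (60 MAGI U/well). They were cultured 48 h with serial drug dilutions in medium containing 5, 10, 20 or 50% FCS, with ddC as the reverse transcriptase inhibitor reference. X-gal-stained blue cells were counted. EC50 is the concentration giving 50% inhibition, determined three times independently.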

The subject of assay [15] is Human immunodeficiency virus 1. Put plainly: Antiviral activity against enfuvirtide-resistant Human immunodeficiency virus 1 NL4-3 by MAGI assay using human HeLa Cd4/LTR-beta-galactosidase cells in presence of 5 to 50% fetal calf serum. The assay is classed as functional, organism-based. The procedure, abridged: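 MAGI assay against HIV-1 NL4-3 run with FCS at 5, 10, 20 or 50% in the medium. HeLa CD4/LTR-β-galactosidase cells were inoculated at 60 MAGI U/well, cultured 48 h with drug, and X-gal-stained blue cells counted. Each EC50 was determined three times independently, with Student's t test.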

The test system of assay [16] is Human immunodeficiency virus 1. As to the kind of experiment: Antiviral activity against enfuvirtide-resistant Human immunodeficiency virus 1 NL4-3 by MAGI assay using human HeLa Cd4/LTR-beta-galactosidase cells in presence fresh human serum after 2 hrs. The assay is classed as functional, organism-based.

As to `CC[C@H](C)[C@H](NC(=O)[C@H](CC(C)C)NC(=O)[C@H](CO)NC(=O)[C@H](Cc1cnc[nH]1)NC(=O)[C@@H](NC(=O)[C@H](CC(C)C)NC(=O)[C@H](CO)NC(=O)[C@@H](NC(=O)[C@H](Cc1ccc(O)cc1)NC(=O)[C@H](CC(N)=O)NC(=O)[C@H](CC(N)=O)NC(=O)[C@@H](NC(=O)[C@H](CCC(=O)O)NC(=O)[C@H](CCCNC(=N)N)NC(=O)[C@H](CC(=O)O)NC(=O)[C@H](Cc1c[nH]c2ccccc12)NC(=O)[C@H](CCC(=O)O)NC(=O)[C@@H](CCS)NC(=O)[C@@H](N)Cc1c[nH]c2ccccc12)[C@@H](C)CC)[C@@H](C)O)[C@@H](C)CC)C(=O)N[C@@H](CCC(=O)O)C(=O)N[C@@H](CCC(=O)O)C(=O)N[C@@H](CO)C(=O)N[C@@H](CCC(N)=O)C(=O)N[C@@H](CC(N)=O)C(=O)N[C@@H](CCC(N)=O)C(=O)N[C@@H](CCC(N)=O)C(=O)N[C@@H](CCC(=O)O)C(=O)N[C@@H](CCCCN)C(=O)N[C@@H](CC(N)=O)C(=O)N[C@@H](CCC(N)=O)C(=O)N[C@@H](CCC(=O)O)C(=O)N[C@@H](CC(C)C)C(=O)N[C@@H](CC(C)C)C(=O)O`, the EC50 was 245 nM in assay [1]; 52 nM in assay [2]; 504 nM in assay [3]; > 1000 nM in [4]; > 1000 nM in [5]; 192 nM in [6]. In addition, in [7], the 50% effective concentration (EC50) is > 1000 nM. In addition, the “Ratio EC50” value in [8] is listed as 4.7; in assay [9] it was 9.7; in assay [10], >19; in assay [11], >19; in assay [12], 3.7; in [13] it was >19.
As to H-WEEWDKKIEEYTKKIEELIKKS-OH, the EC50 was 217 nM in assay [1]; 686 nM in [2]; 289 nM in [3]; 114 nM in assay [4]; > 1000 nM in [5]; > 1000 nM in [6]. This molecule also gave an EC50 in assay [7] of 252 nM. In addition, the “Ratio EC50” value in [8] is 0.3; in assay [9] it was 0.4; in [10], 0.2; in assay [11] it was >1.5; in [12], >1.5; in assay [13], 0.4.
Consider enfuvirtide, for which the EC50 in [1] amounted to 15 nM; in [2] it was 2.4 nM; in assay [3] it was 23 nM; in assay [4] it was 49 nM; in [5], 84 nM; in [6], 3.4 nM. The same molecule showed an EC50 in assay [7] of 390 nM. The inhibition result in [14] and in [15] was “inactive” in each case. Also, the “Ratio EC50” value in assay [8] is 6.3; in assay [9] it was 9.6; in assay [10], 20; in assay [11] it was 35; in assay [12], 1.4; in [13], 163. For the same molecule, the inhibition result in assay [16] was “Active”.
With “H-W[Nle]EWDRKIEEYTKKIEELIKKSQEQQEKNEKELKREREREG-OH”, the 50% effective concentration (EC50) was 1.6 nM in assay [1]; 2.4 nM in assay [2]; 2.2 nM in [3]; 1.6 nM in assay [4]; 1.5 nM in assay [5]; 12 nM in assay [6]. The molecule also displayed a concentration for a half-maximal effect (EC50) in assay [7] of 3 nM. Moreover, the “Ratio EC50” value is listed as 0.7 in assay [8]; 0.9 in assay [9]; 0.7 in assay [10]; 0.6 in assay [11]; 5 in assay [12]; 1.3 in assay [13]. For the same molecule, in assay [15], the inhibition entry was “Active”.
As for H-WEEWDKKIEEYTKKIEELIKKSEEQQKKN-OH, the EC50 in [1] stood at 2.4 nM; in assay [2], 1.9 nM; in assay [3], 3 nM; in assay [4], 4.1 nM; in assay [5] it was 3.4 nM; in assay [6] it was 2.7 nM. In assay [7], this molecule came in with an EC50 of 50 nM. Further, the “Ratio EC50” value in [8] is recorded as 1.3; in [9] it was 1.6; in [10], 2.2; in assay [11] it was 1.8; in assay [12] it was 1.4; in assay [13], 26. For the same molecule, the inhibition entry in assay [15] and in [16] was “Active” throughout.

The values above are taken from ChEMBL document CHEMBL1649128, “SC29EK, a peptide fusion inhibitor with enhanced alpha-helicity, inhibits replication of human immunodeficiency virus type 1 mutants resistant to enfuvirtide” (Antimicrob Agents Chemother, 2009).
